In PMC3356046 (Frontiers in Oncology, 2011):

Legend:
[1] = system: BP3 human lymphoma cell line; experiment: Apoptosis, Annexin V-FITC and propidium iodide assay, BP3; assay type: cell-based
How it was run: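 BP3 diffuse large B-cell lymphoma cells were grown in RPMI 1640 with 10% FBS and penicillin/streptomycin, then exposed to varying concentrations of test compound for 1 day. They were stained with FITC-Annexin V and propidium iodide and analysed by flow cytometry. Annexin V-negative/PI-negative cells were scored viable. Mean of two independent experiments ± SE.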

[2] = ref Wang et al., 2006b, Mi et al., 2008; cited from earlier work

In the case of `CN(C)CC[C@H](CSc1ccccc1)Nc1ccc(S(=O)(=O)NC(=O)c2ccc(N3CCN(Cc4ccccc4-c4ccc(Cl)cc4)CC3)cc2)cc1[N+](=O)[O-]` [ABT-737], the “cytotoxic activity against BP3 cell lines” value [1] is reported as “no cytotoxic activity”.
For `Cc1cc2c(C(C)C)c(O)c(O)c(C=O)c2c(O)c1-c1c(C)cc2c(C(C)C)c(O)c(O)c(C=O)c2c1O` [(−) Gossypol], the “oral MTD” value [2] is given as ~50 mg/kg.
